Hits are enriched below; roughly 3.7% of the tested compounds scored in any of these assays.
MC4R barr agon: MC4R agonists recruiting beta-arrestin, primary screen, cell-based, luminescence, agonist arm of biased-ligand search; Melanocortin receptor 4 (Homo sapiens), P32245; U2OS MC4R beta-arrestin complementation; percent of melanotan II response, DMSO zero; activation, % at 8.9 µM; 0.98% of 360,000 active; AID 540308, 2011;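 active means activation above a per-plate cutoff, the mean activation of sample wells on that plate plus 3 SD, cut at about 8% in these data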
Exocytosis inh: LAMP-1 surface exposure blockers, TALL-104 cells – cell-based, flow cytometry, MLPCN library, primary screen | TALL-104 LAMP-1 surface exposure; cells stimulated with thapsigargin and PMA | inhibition, % at 10 µM | 0.66% of 360,000 active;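 active means inhibition above about 55%, limit read from the data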
Myeloid diff 2: induction of myeloid progenitor differentiation, primary screen, cell-based, flow cytometry, MLPCN library | ER-HoxA9 myeloid progenitors, lysozyme-GFP differentiation | calls only at 10 µM | 1% of 360,000 active | AID 624256, 2012;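 active means normalized GFP-positive differentiation at or above the plate's own cutoff, the solvent-only control mean plus 3 SD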;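 further: cells exposed to compound for four days before flow analysis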
EBI2 block: EBI2 receptor antagonists, beta-arrestin recruitment, primary screen, cell-based, luminescence, 7a,25-OHC stimulation, uHTS. 7a,25-OHC stimulated. inhibition, % at 5 µM. 0.81% of 360,000 active. AID 651636, 2012; in the data active means inhibition above about 38%;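 further: enzyme fragment complementation signal reports receptor beta-arrestin coupling in cells; 0% = agonist plus DMSO wells and 100% = wells without agonist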
Target sequence (P32249 whole entry, looked up, the tested form may be a part): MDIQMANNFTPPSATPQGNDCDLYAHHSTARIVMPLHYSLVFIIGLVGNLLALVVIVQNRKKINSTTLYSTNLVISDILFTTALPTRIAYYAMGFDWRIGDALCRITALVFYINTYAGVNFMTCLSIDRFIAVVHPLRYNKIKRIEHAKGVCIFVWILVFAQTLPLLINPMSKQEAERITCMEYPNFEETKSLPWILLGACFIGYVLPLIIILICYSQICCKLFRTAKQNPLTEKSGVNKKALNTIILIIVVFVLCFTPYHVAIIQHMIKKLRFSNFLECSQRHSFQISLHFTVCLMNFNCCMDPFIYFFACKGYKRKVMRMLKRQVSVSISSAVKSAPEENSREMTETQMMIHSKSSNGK
MC4R antagonist: MC4R antagonists of cAMP signaling, primary screen, cell-based, TR-FRET, antagonist arm of biased-ligand search; inhibition, % at 6.5 µM; 0.48% of 360,000 active; MC4R-expressing cells, MTII-stimulated cAMP, LANCE TR-FRET;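 active means inhibition above its plate's cutoff, the mean of tested wells on that plate plus 3 SD, cut at about 29% in these data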;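 further: 0% = Melanotan II alone and 100% = Melanotan II plus saturating MCL0020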
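System: U2OS cells stably expressing human melanocortin 4 receptor (MC4R). Reagent: Melanotan II challenge after compound preincubation. Doses: 6.5 µM. Times: 30-min compound, 1-h challenge, 1-h detection, room temperature. Measured by: TR-FRET with Eu-cAMP and labeled anti-cAMP, 671 nm. Replicates: singlicate.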
EBI2 antag conf: EBI2 antagonist hit retest, beta-arrestin, confirmation, cell-based, single concentration, luminescence, 7a,25-OHC stimulation | 7a,25-OHC antagonism | inhibition, % at 5 µM | AID 651997, 2013 | shares compounds with EBI2 block | 29% of 2,400 active;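 active means inhibition of at least 50%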
EBI2 ag: EBI2 agonist activity of antagonist hits, confirmation, counter-screen for EBI2 antagonist project, cell-based, single concentration, agonist mode, luminescence | EBI2-expressing cells, 60 min; 0% vehicle, 100% 7α,25-dihydroxycholesterol control | shares compounds with EBI2 block | activation, % at 5 µM | 2,400 tested, under 10 active;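 active means activation of at least 50%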
bGal cs: E. coli beta-galactosidase enzyme inhibition, confirmation, counter-screen for EBI2 antagonist project, biochemical, luminescence, single concentration. purified beta-galactosidase, luminescent Galacton Star, 15 min. 1% of 2,400 active. inhibition, % at 5 µM. shares compounds with EBI2 block;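 active means replicate-average signal at least 3 plate SD below neutral wells, shown as high inhibition, flagging enzyme-inhibiting false positives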;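 further: 0% = DMSO wells with enzyme and 100% = wells lacking enzyme; higher means stronger loss of beta-gal luminescence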
Numbers without * were called inactive; i = inactive; · = not tested or not shown.

SMILES | MC4R barr agon | Exocytosis inh | Myeloid diff 2 | EBI2 block | MC4R antagonist | EBI2 antag conf | EBI2 ag | bGal cs
Cc1ccc2[nH]c(C(=O)N3CCN(C=O)CC3)cc2c1 | 1 | -7 | i | 75* | 19 | 28 | 1 | 10
COc1ccccc1CNc1cc(CSc2ccc(Cl)cc2)nc(C)n1 | -3 | 3 | i | 49* | -4 | 32 | 1 | -1
CCN(CC)S(=O)(=O)c1ccc(Nc2ccc(-c3ccc4c(c3)OCCO4)nn2)cc1 | -1 | -1 | i | 49* | 2 | 26 | -1 | -13
Cc1ccc(NC(=O)N2CCN(C/C=C/c3ccccc3)CC2)cc1 | 1 | 12 | i | 45* | -1 | 17 | 2 | 4
Cc1ccc(-n2c(SCC(=O)Nc3cc(C)on3)nc3c([nH]c4ccccc43)c2=O)cc1 | 2 | 0 | i | 6 | 15 | · | · | ·
COc1ccc(-n2cc(-c3ccc(Br)cc3)[nH]c2=S)cc1 | 3 | -3 | i | 79* | 14 | 52* | -2 | -8
CC(C)Sc1nc2sc(-c3ccccc3)cc2c(=O)n1N | 0 | -1 | i | 51* | 13 | 9 | 0 | -12
Cc1cccc(C)c1-n1nnnc1C(c1ccnc2ccccc12)N1CCN(C(=O)OCc2ccccc2)CC1 (stereo not given) | · | -2 | i | 41* | · | 36 | -1 | -14
CCCN(CCC)Cc1cc(=O)oc2cc(C)c(Cl)cc12 | · | -6 | i | 18 | · | · | · | ·
N#Cc1ccc(NC(=O)c2sc3cc(C(F)(F)F)cnc3c2-c2cccs2)cc1 | 0 | -1 | i | 12 | -7 | · | · | ·
S=C1NC[C@H](c2ccccc2)N1CCCCC1CCCCC1 | -2 | 6 | i | 46* | 10 | 33 | 0 | 7
CC(=O)Nc1ccc(NC(=O)CNC(=O)COc2ccccc2)cc1 | -2 | 2 | i | 0 | 13 | · | · | ·
COc1ccc(CNC(=O)c2cc(=O)c3cc(C)c(C)cc3o2)cc1 | 0 | 1 | i | 56* | 2 | 38 | 1 | 5
Cc1ccc2c(c1)c1c3n2CCN(CC#N)C3CCC1 (stereo not given) | -1 | -5 | i | -13 | 3 | · | · | ·
S=C(NCc1cccnc1)Nc1ccc(Oc2ccc(Cl)cc2)cc1 | 1 | 3 | i | 46* | 0 | 22 | -2 | -10
Cc1ccc(OCCNC(=O)c2cccc(Oc3ccc(C(F)(F)F)cc3[N+](=O)[O-])c2)cc1 | 1 | -12 | i | 40* | 25 | 25 | 0 | 1
N#Cc1cnc(Oc2ccc(Cl)cc2)nc1N | -1 | -5 | i | 47* | 6 | 0 | -1 | -14
COc1cccc(C(C(=O)NCc2ccccc2)N2CCN(c3ccccc3F)CC2)c1OC (stereo not given) | · | 2 | i | 15 | · | · | · | ·
CCN1C(c2ccccc2)=C(c2ccccc2)S/C1=C\C=C1/SC(=S)N(C)C1=O | 0 | 9 | · | -14 | 11 | · | · | ·
O=C(CNC(=O)c1ccc(Br)o1)NCC(=O)OCc1ccccc1 | -1 | -4 | i | 2 | 1 | · | · | ·
CCc1ccc(/C=C\C(=O)N2CCCC2)cc1 | -4 | -2 | i | 47* | 3 | 21 | -2 | -8

Screens as filed in PubChem.
